Data from ChEMBL document CHEMBL2380294, “Design, synthesis and biological activity of multifunctional α,β-unsaturated carbonyl scaffolds for Alzheimer's disease” (Bioorg Med Chem Lett, 2013).
Calls of active or inactive are those of the source. The rule behind the calls is not given here.

Tests used:
[1] = molecular target: T1, Amyloid-beta precursor protein (Homo sapiens, UniProt P05067); experiment: Inhibition of amyloid beta (1 to 42) (unknown origin) oligomer dissociation at 50 uM after 16 to 18 hrs by ELISA
T1 sequence (P05067 whole entry): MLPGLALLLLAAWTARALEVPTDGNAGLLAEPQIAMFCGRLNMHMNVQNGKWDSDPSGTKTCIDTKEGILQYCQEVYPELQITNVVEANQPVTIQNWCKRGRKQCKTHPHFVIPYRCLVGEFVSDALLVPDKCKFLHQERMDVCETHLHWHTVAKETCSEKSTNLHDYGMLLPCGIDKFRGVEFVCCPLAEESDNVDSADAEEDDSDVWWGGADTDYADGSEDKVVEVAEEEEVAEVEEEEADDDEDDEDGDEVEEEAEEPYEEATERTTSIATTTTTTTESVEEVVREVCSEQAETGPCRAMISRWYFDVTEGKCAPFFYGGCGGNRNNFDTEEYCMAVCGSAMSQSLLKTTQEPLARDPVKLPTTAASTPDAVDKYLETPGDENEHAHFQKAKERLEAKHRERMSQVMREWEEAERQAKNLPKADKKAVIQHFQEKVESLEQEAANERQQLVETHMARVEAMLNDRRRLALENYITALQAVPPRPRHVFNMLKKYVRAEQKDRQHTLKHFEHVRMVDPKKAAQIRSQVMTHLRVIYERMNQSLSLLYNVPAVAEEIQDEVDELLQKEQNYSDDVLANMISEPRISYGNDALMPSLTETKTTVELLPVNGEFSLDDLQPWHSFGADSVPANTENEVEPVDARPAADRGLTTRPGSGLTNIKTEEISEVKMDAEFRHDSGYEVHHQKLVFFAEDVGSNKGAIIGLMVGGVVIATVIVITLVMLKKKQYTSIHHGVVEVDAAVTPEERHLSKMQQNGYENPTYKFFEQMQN
Summary of the method: (§1)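 Disaggregated biotinyl-Aβ(1-42) was diluted in PBS (pH 7.5) to 33.7 nM monomer to preform oligomers. Oligomers (16.8 nM, in PBS + 0.3% Tween 20) were combined with PBS containing the compound and 1% DMSO. The mixture was shaken at 150 rpm at room temperature for 16-18 h. Remaining oligomers were captured on NeutrAvidin and measured by SA-HRP/TMB at OD450.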

[2] = molecular target: T1, Amyloid-beta precursor protein; experiment: Inhibition of amyloid beta ((1 to 42) (unknown origin) oligomer assembly after 30 mins by biotinyl-streptavidin assay
Summary of the method: (§2)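 Biotinyl-Aβ(1-42) was dried from HFIP, disaggregated with TFA for 10 min at room temperature, and taken up in DMSO (500 nM). Monomer was mixed into PBS containing the compound and 1% DMSO at ambient temperature. After 30 min, 0.3% Tween 20 stopped assembly. Oligomers were captured on NeutrAvidin, detected with SA-HRP and TMB, and read at OD450. Solvent control = 100%.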

[3] = molecular target: T1, Amyloid-beta precursor protein; experiment: Inhibition of amyloid beta (1 to 42) (unknown origin) oligomer dissociation after 16 to 18 hrs by ELISA; summary of the method: as §1
[4] = molecular target: T1, Amyloid-beta precursor protein; experiment: Inhibition of amyloid beta (1 to 42) (unknown origin) oligomer assembly at 50 uM after 30 mins by biotinyl-streptavidin assay; summary of the method: as §2
Cholinesterase = Cholinesterase (Homo sapiens, UniProt P06276); experiment: Inhibition of BuChE (unknown origin) by Ellman method
Sequence of Cholinesterase (P06276 whole entry): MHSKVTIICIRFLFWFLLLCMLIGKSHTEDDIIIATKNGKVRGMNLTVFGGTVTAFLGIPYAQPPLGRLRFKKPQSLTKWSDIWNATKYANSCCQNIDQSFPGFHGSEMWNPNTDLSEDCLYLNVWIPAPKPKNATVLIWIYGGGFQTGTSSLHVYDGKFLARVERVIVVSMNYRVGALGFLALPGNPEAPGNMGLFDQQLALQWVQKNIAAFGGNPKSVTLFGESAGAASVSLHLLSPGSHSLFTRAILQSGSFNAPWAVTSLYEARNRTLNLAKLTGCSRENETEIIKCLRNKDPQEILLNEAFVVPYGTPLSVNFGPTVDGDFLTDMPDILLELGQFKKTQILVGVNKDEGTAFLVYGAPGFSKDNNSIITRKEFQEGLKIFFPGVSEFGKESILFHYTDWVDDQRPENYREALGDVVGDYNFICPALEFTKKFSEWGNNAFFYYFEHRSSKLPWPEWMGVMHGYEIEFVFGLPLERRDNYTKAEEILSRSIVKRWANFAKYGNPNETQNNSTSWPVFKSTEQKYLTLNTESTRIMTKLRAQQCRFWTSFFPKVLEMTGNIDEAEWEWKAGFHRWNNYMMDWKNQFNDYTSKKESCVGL
Summary of the method: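 Equine serum BuChE in 0.1 M phosphate buffer pH 8 with 0.34 mM DTNB, 0.02 unit/mL enzyme and 0.55 mM S-butyrylthiocholine chloride. Inhibitor concentration dependence over 0–50 μM. Percent inhibition versus no-inhibitor control used to derive IC50.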

[5] = molecular target: T1, Amyloid-beta precursor protein; experiment: Inhibition of amyloid beta (1 to 40) (unknown origin) fibril formation assessed as shorter assemblies at 10 uM after 6 days by atomic force microscopy relative to control
Acetylcholinesterase = Acetylcholinesterase (Homo sapiens, UniProt P22303); experiment: Inhibition of AChE (unknown origin) by Ellman method
Sequence of Acetylcholinesterase (P22303 whole entry): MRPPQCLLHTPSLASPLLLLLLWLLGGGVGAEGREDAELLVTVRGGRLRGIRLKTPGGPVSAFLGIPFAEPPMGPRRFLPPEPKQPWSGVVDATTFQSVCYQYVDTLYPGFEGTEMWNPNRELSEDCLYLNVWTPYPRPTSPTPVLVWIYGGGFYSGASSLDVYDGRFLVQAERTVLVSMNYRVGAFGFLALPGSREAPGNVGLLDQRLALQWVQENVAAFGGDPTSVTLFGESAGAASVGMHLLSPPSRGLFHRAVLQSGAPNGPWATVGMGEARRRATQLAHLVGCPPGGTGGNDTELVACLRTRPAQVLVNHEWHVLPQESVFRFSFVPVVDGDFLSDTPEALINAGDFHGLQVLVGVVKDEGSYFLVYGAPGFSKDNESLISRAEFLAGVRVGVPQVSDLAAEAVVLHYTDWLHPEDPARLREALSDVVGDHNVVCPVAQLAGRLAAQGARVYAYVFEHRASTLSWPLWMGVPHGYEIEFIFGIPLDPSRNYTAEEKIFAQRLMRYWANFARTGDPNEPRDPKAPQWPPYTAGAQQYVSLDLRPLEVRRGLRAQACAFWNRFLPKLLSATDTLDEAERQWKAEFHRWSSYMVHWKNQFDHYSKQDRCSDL

Compound	inhibition [1]	IC50 [2]	IC50 [3]	inhibition [4]	IC50 (Cholinesterase)	inhibition [5]	IC50 (Acetylcholinesterase)
COc1ccc2cc(C(=O)CN3CCOCC3)c(=O)oc2c1	< 95%	29 µM	5 µM	> 65%			
COc1ccc2cc(C(=O)CN3CCN(c4ccccc4)CC3)c(=O)oc2c1	< 95%	21 µM	6.5 µM	> 65%			
CCN(CC)Cc1cccc(C(=O)/C=C/c2ccc(-c3ccccc3)cc2)c1					8.27 µM		
COc1ccc2cc(C(=O)CN3CCC(Cc4ccccc4)CC3)c(=O)oc2c1	< 95%	36 µM		> 65%			
COc1ccc2cc(C(=O)CN3CCC(c4ccccc4)CC3)c(=O)oc2c1	< 95%	14 µM	29 µM	> 65%			
COc1ccc2cc(C(=O)CN3CCN(c4ccccn4)CC3)c(=O)oc2c1	< 95%			> 65%			
COc1ccc2cc(C(=O)CN3CCN(c4ncccn4)CC3)c(=O)oc2c1	< 95%	1 µM	4 µM	> 65%			
COc1ccc2cc(C(=O)CN3CCN(Cc4ccccc4)CC3)c(=O)oc2c1	< 95%	36 µM		> 65%		Active	1760 nM
